Data taken from ChEMBL document CHEMBL5244226, “Cyathane Diterpenes from Cultures of the Bird's Nest Fungus Cyathus hookeri and Their Neurotrophic and Anti-neuroinflammatory Activities” (J Nat Prod, 2019).
Activity calls are given as the source filed them. The rule behind the calls is not given here.

How the values were obtained:
BV-2 = experiment: Antineuroinflammatory activity in mouse BV-2 cells assessed as inhibition of LPS-induced NO production measured after 24 hrs by Griess reagent based assay; type: functional, cell-based; details: BV-2, 24 h
In short: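 BV-2 murine microglia in DMEM with 10% heat-inactivated FBS, seeded 2 × 10^4/well and grown 24 h at 37 °C. Then co-treated 24 h with LPS (E. coli 0111:B4, 1 μg/mL) plus test agent in DMSO. Controls were DMSO+LPS and quercetin. Supernatant nitrite by Griess reaction, A540, against a sodium nitrite standard curve. IC50 is the concentration halving NO output.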

PC-12 [1] = experiment: Neurotrophic activity in rat PC-12 cells assessed as induction of NGF-mediated neurite outgrowth at 10 uM measured after 48 hrs by microscopic analysis; type: functional, cell-based
In short: (§1)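 PC-12 cells (rat) grown in DMEM with 10% heat-inactivated horse serum and 5% FBS at 37 °C, 5% CO2. Plated 1 × 10^4/well on poly-L-lysine for 24 h, then 14 h in low-serum medium (2% HS, 1% FBS). Treated 48 h with compound (DMSO) plus NGF 20 ng/mL; NGF alone as positive control. Triplicate wells, 10 random phase-contrast fields per well, ≥100 cells per field. Neurite-bearing cells counted as percentage of total.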

PC-12 [2] = experiment: Cytotoxicity against rat PC-12 cells at 10 uM; type: toxicity, cell-based; details: pc-12, 10 µM
PC-12 [3] = experiment: Neurotrophic activity in rat PC-12 cells assessed as induction of NGF-mediated neurite outgrowth by measuring neurite bearing cells at 5 uM measured after 48 hrs by microscopic analysis (reference value: 15.7 +/- 0.1%); type: functional; in short: as §1
PC-12 [4] = experiment: Neurotrophic activity in rat PC-12 cells assessed as induction of NGF-mediated neurite outgrowth by measuring neurite bearing cells at 10 uM measured after 48 hrs by microscopic analysis (reference value: 15.7 +/- 0.1%); type: functional; in short: as §1

Row | IC50 (BV-2) [µM] | Compound | Activity (PC-12 [1]) | Activity (PC-12 [2]) | Activity (PC-12 [3]) [%] | Activity (PC-12 [4]) [%]
1 | 22.1 | CC(C)C1=C2[C@H]3C[C@@H](O)C(CO)=C[C@H](O)[C@]3(C)CC[C@@]2(C)CC1 | Active | – | – | –
2 | > 50 | CC(C)C1=C2[C@H]3C[C@H]4O[C@](O)(C=C4C(=O)O)[C@]3(C)CC[C@@]2(C)CC1 | Active | – | – | –
3 | 12 | CC(C)C1=C2[C@H]3C[C@H]4O[C@](O)(C=C4C4O[C@@H](C)[C@@H](C)O4)[C@]3(C)CC[C@@]2(C)CC1 (some centres not stated) | Active | – | – | –
4 | > 50 | CC(C)C1=C2[C@H]3C[C@H]4O[C@](O)([C@H](O)[C@H]4CO)[C@]3(C)CC[C@@]2(C)CC1 | Active | – | – | –
5 | 19.7 | CO[C@H]1C(=O)[C@]2(C)CC[C@@]3(C)CCC(C(C)C)=C3[C@H]2CC=C1C=O | Active | – | – | –
6 | > 50 | CC(C)C1=C2[C@H]3C[C@H]4O[C@](O)([C@H](O)[C@@H]4CO)[C@]3(C)CC[C@@]2(C)CC1 | Active | – | – | –
7 | 6.9 | CO[C@H]1C[C@@H]2C3=C(C(C)C)CC[C@]3(C)CC[C@@]2(C)[C@@H](O)C=C1C=O | – | Toxic | – | –
8 | 9.1 | CO[C@@H]1C(C=O)=CC[C@@H]2C3=C(C(C)C)CC[C@]3(C)CC[C@@]2(C)[C@H]1O | – | Toxic | – | –
9 | 36.8 | COC(OC)C1=C[C@H](O)[C@]2(C)CC[C@@]3(C)CCC(C(C)C)=C3[C@H]2C[C@H]1OC | Active | – | – | –
10 | 10.9 | CC(C)C1=C2[C@H]3CC=C(C=O)CC(=O)[C@]3(C)CC[C@@]2(C)CC1 | Active | – | – | –
11 | 27.3 | CC(C)C1=C2[C@H]3C[C@H]4O[C@](O)(C=C4COC(=O)C(C)O)[C@]3(C)CC[C@@]2(C)CC1 (some centres not stated) | Active | – | 28.1 | 32
12 | 27.8 | CC1=CC(=O)[C@]2(C)CC[C@@]3(C)CCC(C(C)C)=C3[C@H]2CC1 | Active | – | – | –
13 | 32.8 | CC1=C[C@H](O)[C@]2(C)CC[C@@]3(C)CCC(C(C)C)=C3[C@H]2CC1 | Active | – | – | –
14 | > 50 | CC(C)[C@]12CC[C@]3(C)CC[C@@]4(C)C(=O)C=C(CO)[C@H](O)C[C@@H]4[C@@]31O2 | Active | – | – | –
15 | 15.5 | CC(C)C1=C2[C@H]3C[C@H]4O[C@](O)([C@H](O)[C@@H]4C4O[C@@H](C)[C@@H](C)O4)[C@]3(C)CC[C@@]2(C)CC1 (some centres not stated) | Active | – | – | –
